Results as given in ChEMBL document CHEMBL1138743, “Discovery of novel heteroarylazoles that are metabotropic glutamate subtype 5 receptor antagonists with anxiolytic activity” (J Med Chem, 2004).

Key:
[1] = biological target: Metabotropic glutamate receptor 5 (Homo sapiens, UniProt P41594); assay: Inhibitory concentration towards human glutamate receptor 5 in calcium flux assay; format: functional
Procedure, shortened: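 Ltk cells stably expressing human recombinant mGlu5; glutamate as agonist. Cytosolic Ca2+ changes read by fura-2 fluorescence in an automated format. IC50 given as geometric mean with limits and replicate number.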

[2] = biological target: Metabotropic glutamate receptor 5 (Rattus norvegicus, UniProt P31424); assay: Displacement of [3H]3-methoxy-5-(pyridin-2-ylethynyl)pyridine from glutamate 5 receptor of rat cortical membranes; format: cell membranes, Membrane
Chain of Metabotropic glutamate receptor 5 (Rattus norvegicus, UniProt P31424) (P31424 whole entry): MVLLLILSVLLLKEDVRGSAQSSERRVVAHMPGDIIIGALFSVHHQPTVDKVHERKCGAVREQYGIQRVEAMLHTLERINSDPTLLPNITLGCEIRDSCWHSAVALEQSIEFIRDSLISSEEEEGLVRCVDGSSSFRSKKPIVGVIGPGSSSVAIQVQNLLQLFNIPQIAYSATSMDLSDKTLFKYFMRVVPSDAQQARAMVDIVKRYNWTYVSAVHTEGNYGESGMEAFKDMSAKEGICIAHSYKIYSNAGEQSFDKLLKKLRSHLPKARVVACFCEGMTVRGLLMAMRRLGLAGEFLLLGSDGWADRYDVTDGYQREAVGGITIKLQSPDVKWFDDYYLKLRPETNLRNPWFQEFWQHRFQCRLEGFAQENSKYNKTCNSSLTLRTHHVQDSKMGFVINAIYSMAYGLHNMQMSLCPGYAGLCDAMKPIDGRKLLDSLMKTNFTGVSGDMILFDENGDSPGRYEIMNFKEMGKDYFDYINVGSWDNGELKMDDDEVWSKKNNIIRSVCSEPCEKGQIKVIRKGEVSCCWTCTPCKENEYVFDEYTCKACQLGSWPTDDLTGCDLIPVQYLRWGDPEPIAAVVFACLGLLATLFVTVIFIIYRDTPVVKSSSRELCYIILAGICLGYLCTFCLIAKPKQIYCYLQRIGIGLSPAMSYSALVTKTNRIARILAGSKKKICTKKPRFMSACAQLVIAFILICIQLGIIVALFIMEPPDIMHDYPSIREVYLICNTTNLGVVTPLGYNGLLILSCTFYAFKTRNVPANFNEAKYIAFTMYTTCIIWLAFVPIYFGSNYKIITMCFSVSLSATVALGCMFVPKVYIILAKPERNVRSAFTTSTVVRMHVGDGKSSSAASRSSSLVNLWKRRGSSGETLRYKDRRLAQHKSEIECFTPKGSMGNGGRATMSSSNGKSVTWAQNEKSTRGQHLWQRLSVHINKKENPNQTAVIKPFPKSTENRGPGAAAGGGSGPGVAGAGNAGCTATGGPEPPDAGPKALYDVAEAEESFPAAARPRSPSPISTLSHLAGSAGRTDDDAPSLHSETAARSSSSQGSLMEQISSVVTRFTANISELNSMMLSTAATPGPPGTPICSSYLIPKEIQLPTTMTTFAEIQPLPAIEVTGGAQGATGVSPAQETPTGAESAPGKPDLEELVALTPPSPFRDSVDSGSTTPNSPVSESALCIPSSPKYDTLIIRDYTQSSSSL
Procedure, shortened: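 Native mGlu5 in rat cortical membranes; displacement of bound [3H]-3-methoxy-5-(pyridin-2-ylethynyl)pyridine by test compound. Ki given as geometric mean with lower and upper limits and number of replicates.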

[3] = Half life in rat; format: ADME; settings: in vivo
Procedure, shortened: (§1)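 Sprague-Dawley rats given 2 mg/kg iv (n = 2/group) and 10 mg/kg po (n = 3/group). Clearance, volume of distribution, half-life and oral bioavailability derived from plasma concentration profiles.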

[4] = Maximum concentration in rat when administered at 10 mg/kg perorally; format: ADME, organism-based; design: dose 10 mg/kg, route oral; settings: in vivo, po
Procedure, shortened: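 Sprague-Dawley rats dosed 10 mg/kg po (n = 3/group); maximum plasma concentration recorded.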

[5] = Bioavailability in rat; format: ADME, organism-based; settings: in vivo; procedure, shortened: as §1
[6] = Plasma clearance in rat; format: ADME, organism-based; settings: read-out: Clp; procedure, shortened: as §1
[7] = Volume of distribution in rat; format: ADME, organism-based; settings: in vivo; procedure, shortened: as §1
Rattus norvegicus [8] = assay: In vivo receptor occupancy was determined in rats administered perorally after 2 hr; format: functional; settings: po
Procedure, shortened: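 Sprague-Dawley rats dosed orally (n = 5–7/group); tail-vein radioligand given at Tmax, 2 h post-dose. Animals killed 1 min later and brain-bound tracer quantified. Occupancy ED50 from dose–response.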

[9] = Plasma level after 1 hr following 3 mg/kg dose administered intraperitoneally; format: ADME, organism-based; design: dose 3 mg/kg, route intraperitoneal; settings: rat, ip, read-out: Plasma Level
Procedure, shortened: (§2)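 Rats given 3 mg/kg ip; plasma and brain concentrations measured at 1 h after dosing.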

Rattus norvegicus [10] = assay: In vivo receptor occupancy was determined in rats administered intraperitoneally after 1 hr; format: functional; settings: ip
[11] = Brain level after 1 hr following 3 mg/kg dose administered intraperitoneally; format: ADME, organism-based; design: dose 3 mg/kg, route intraperitoneal; settings: rat, ip; procedure, shortened: as §2
Rattus norvegicus [12] = assay: Blockage of fear-conditioning in rats determined in the fear-potentiated startle (FPS) model of anxiety administered perorally after 1 hr; format: functional; settings: po
Procedure, shortened: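 Fear-potentiated startle in Wistar rats (n = 8/group), acute oral dosing, tested 1 h after administration. Startle amplitude compared in dark versus light; ED50 for blocking fear expression.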

[13] = Brain level after 1 hr following 10 mg/kg dose administered intraperitoneally; format: ADME, organism-based; design: dose 10 mg/kg, route intraperitoneal; settings: rat, ip
Procedure, shortened: (§3)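 Rats given 10 mg/kg ip; plasma and brain concentrations measured at 1 h after dosing.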

Rattus norvegicus [14] = assay: In vivo receptor occupancy was determined in rats administered perorally after 30 min; format: functional; settings: po, 0.5 h
[15] = Plasma level after 1 hr following 10 mg/kg dose administered intraperitoneally; format: ADME, organism-based; design: dose 10 mg/kg, route intraperitoneal; settings: rat, ip, read-out: Plasma Level; procedure, shortened: as §3

Chain of Metabotropic glutamate receptor 5 (Homo sapiens, UniProt P41594) (P41594 whole entry): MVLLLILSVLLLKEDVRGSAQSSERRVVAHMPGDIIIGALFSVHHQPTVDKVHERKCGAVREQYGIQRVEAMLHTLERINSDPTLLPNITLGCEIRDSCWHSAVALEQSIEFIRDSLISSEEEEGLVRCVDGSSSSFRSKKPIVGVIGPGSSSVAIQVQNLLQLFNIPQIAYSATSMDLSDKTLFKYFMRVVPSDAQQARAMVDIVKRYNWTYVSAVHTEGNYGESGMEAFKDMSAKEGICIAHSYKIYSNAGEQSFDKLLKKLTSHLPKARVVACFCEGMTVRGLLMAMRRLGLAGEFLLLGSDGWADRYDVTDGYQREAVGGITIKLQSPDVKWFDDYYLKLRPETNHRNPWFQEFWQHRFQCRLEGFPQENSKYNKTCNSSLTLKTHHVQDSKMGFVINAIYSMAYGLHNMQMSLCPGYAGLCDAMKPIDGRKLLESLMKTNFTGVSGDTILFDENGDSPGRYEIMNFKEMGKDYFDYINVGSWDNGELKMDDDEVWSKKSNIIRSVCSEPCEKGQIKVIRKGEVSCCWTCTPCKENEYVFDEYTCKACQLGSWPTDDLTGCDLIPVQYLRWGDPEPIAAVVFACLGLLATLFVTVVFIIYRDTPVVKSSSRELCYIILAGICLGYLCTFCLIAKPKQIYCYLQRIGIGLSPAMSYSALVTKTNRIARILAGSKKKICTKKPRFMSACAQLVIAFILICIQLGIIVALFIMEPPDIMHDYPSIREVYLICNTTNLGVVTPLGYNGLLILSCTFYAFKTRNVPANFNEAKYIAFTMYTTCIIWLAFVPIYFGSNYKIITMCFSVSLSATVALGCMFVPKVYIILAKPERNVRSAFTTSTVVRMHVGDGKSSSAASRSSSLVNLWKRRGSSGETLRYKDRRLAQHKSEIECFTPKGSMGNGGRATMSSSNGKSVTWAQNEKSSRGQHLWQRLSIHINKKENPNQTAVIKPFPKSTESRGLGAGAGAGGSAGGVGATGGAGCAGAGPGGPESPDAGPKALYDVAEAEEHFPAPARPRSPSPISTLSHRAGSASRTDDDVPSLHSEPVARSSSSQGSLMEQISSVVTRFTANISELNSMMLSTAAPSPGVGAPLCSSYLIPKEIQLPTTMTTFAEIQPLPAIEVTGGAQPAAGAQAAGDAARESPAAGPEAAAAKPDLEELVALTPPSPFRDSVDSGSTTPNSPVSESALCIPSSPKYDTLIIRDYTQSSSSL

Compound	IC50 [1]	Ki [2]	Cmax [4]	clearance [6]	also measured
N#Cc1cccc(-n2ccc(-c3ccccn3)n2)c1	440 nM	530 nM	–	–	–
N#Cc1cccc(-c2ccn(-c3ccccn3)n2)c1	3600 nM	> 600 nM	–	–	–
N#Cc1cccc(-c2cnn(-c3ccccn3)c2)c1	890 nM	> 630 nM	–	–	–
N#Cc1cccc(-c2cn(-c3ccccn3)nn2)c1	> 10000 nM	> 630 nM	–	–	–
N#Cc1cccc(-n2cc(-c3ccccn3)nn2)c1	980 nM	> 600 nM	–	–	–
N#Cc1cccc(-c2cnn(-c3ccccn3)n2)c1	210 nM	200 nM	2700 nM	15.1 mL/min/kg	half-life [3]: 1.7 h; bioavailability [5]: 13%; Vd [7]: 1 L/kg
N#Cc1cccc(-n2ncc(-c3ccccn3)n2)c1	80 nM	300 nM	600 nM	15.7 mL/min/kg	half-life [3]: 2.5 h; bioavailability [5]: 3%; Vd [7]: 1.1 L/kg
N#Cc1cc(F)cc(-n2nnc(-c3ccccn3)n2)c1	4 nM	10 nM	2500 nM	16.9 mL/min/kg	ED50 (Rattus norvegicus [8]): 3.6 mg/kg; concentration at 1 h [9]: 2700 nM; bioavailability [5]: 26%; ED50 (Rattus norvegicus [10]): 1.3 mg/kg; Vd [7]: 1.1 L/kg; concentration at 1 h [11]: 2400 nM
N#Cc1cccc(-n2cc(-c3ccccn3)cn2)c1	140 nM	250 nM	1200 nM	9.7 mL/min/kg	half-life [3]: 5.5 h; bioavailability [5]: 3%; Vd [7]: 3.7 L/kg
N#Cc1cccc(-c2ncn(-c3ccccn3)n2)c1	6150 nM	> 600 nM	–	–	–
N#Cc1cccc(-n2cnc(-c3ccccn3)n2)c1	690 nM	> 600 nM	–	–	–
N#Cc1cccc(-c2ccn(-c3ccccn3)c2)c1	4620 nM	> 600 nM	–	–	–
N#Cc1cccc(-n2ccc(-c3ccccn3)c2)c1	190 nM	> 600 nM	900 nM	32.5 mL/min/kg	half-life [3]: 1.7 h; bioavailability [5]: 4%; Vd [7]: 3.6 L/kg
N#Cc1cccc(-c2nc(-c3ccccn3)no2)c1	–	490 nM	–	–	–
N#Cc1cccc(-c2cn(-c3ccccn3)cn2)c1	> 10000 nM	> 600 nM	–	–	–
N#Cc1cccc(-n2cnc(-c3ccccn3)c2)c1	1150 nM	> 600 nM	–	–	–
N#Cc1cccc(-n2nnc(-c3ccccn3)n2)c1	70 nM	190 nM	5800 nM	32.9 mL/min/kg	ED50 (Rattus norvegicus [12]): 5.4 mg/kg; concentration at 1 h [13]: 15300 nM; ED50 (Rattus norvegicus [14]): 3 mg/kg; ED50 (Rattus norvegicus [10]): 3 mg/kg; concentration at 1 h [15]: 10500 nM
N#Cc1cccc(-c2nnn(-c3ccccn3)n2)c1	270 nM	450 nM	–	–	–
